Assays:
[1] = biological target: cGMP-dependent 3',5'-cyclic phosphodiesterase (Homo sapiens, UniProt O00408); test: Inhibition of human platelet PDE by inhibiting cyclic Guanosine monophosphate (cGMP) hydrolysis
Oryctolagus cuniculus = species: Oryctolagus cuniculus; test: Inhibition of platelet aggregation using collagen as activating agent in rabbit platelet rich plasma (PRP); format: functional
Procedure, shortened: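 Rabbit platelet-rich plasma, aggregation triggered by ADP or collagen after 3 min preincubation of PRP with drug. Single or duplicate determinations, reference agent included.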

Phosphodiesterase 3 = Phosphodiesterase 3 (Homo sapiens, UniProt Q14432+Q13370); test: Inhibition of human platelet PDE by inhibiting cyclic Adenosine monophosphate (cAMP) hydrolysis
Rattus norvegicus [2] = species: Rattus norvegicus; test: Oral efficacy in rats using the ex vivo aggregatory protocol; format: functional
Procedure, shortened: (§1)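 Rats given compound orally, then ADP-induced platelet aggregation measured ex vivo.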

Rattus norvegicus [3] = test: Percent inhibition of oral efficacy in rats using the ex vivo aggregatory protocol at 10 mg/kg; format: functional; procedure, shortened: as §1

Chain of cGMP-dependent 3',5'-cyclic phosphodiesterase (O00408 whole entry): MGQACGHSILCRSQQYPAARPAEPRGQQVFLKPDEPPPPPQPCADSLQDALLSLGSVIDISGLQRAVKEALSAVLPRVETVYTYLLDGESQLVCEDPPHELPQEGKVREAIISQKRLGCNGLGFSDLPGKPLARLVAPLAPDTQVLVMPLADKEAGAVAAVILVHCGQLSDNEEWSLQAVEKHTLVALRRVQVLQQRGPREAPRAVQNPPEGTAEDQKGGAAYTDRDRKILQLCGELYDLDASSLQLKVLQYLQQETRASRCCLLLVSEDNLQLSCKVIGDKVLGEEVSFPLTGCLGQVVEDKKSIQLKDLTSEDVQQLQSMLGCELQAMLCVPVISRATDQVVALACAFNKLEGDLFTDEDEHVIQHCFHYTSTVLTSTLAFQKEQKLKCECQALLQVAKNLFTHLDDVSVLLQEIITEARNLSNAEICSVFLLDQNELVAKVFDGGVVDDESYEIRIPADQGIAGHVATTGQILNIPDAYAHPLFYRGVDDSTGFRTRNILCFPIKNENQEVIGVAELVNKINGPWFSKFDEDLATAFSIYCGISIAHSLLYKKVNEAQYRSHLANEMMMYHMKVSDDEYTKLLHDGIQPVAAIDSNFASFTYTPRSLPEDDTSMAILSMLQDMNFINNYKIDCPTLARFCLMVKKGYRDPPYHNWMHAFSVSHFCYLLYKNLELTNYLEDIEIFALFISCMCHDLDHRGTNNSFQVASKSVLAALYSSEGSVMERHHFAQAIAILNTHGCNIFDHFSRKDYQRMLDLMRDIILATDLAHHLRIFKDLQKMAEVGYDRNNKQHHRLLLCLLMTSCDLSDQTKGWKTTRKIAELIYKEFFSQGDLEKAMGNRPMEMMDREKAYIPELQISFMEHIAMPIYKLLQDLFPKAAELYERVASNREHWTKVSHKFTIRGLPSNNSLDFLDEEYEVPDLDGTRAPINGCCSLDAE

Structure (SMILES)	IC50 [1] [nM]	EC50 (Oryctolagus cuniculus) [nM]	IC50 (Phosphodiesterase 3) [nM]	ED50 (Rattus norvegicus [2]) [mg/kg]	inhibition in vivo at 10 mg/kg (Rattus norvegicus [3]) [%]
Cn1c(O)nc2nc3ccc(OCCCC(=O)N4CCCCC4)cc3cc21	60000	2440			
O=C(O)CCCOc1ccc2c(c1)CN1CC(=O)NC1=N2		3460	40		
CC(=O)CCCOc1ccc2[nH]c3nc(O)nc-3cc2c1		70	80		
OCC(O)COc1ccc2[nH]c3nc(O)nc-3cc2c1 (centres undefined)		64	20		
CC(=O)OCCCOc1ccc2[nH]c3nc(O)nc-3cc2c1		30	100		
Cn1c(O)nc2cc3cc(OCCCC(=O)O)ccc3nc21		100	1000	< 10	59
CCOC(=O)C1CCN(C(=O)CCCOc2ccc3[nH]c4nc(O)nc-4cc3c2)CC1	100000	90	5	9.6	
OCCCCCc1ccc2[nH]c3nc(O)nc-3cc2c1		220	100	> 10	26
NC(=O)CCCOc1ccc2[nH]c3nc(O)nc-3cc2c1	> 100000	2520	8		
OCCCOc1ccc2[nH]c3nc(O)nc-3cc2c1	50000	150	9		
CN(C(=O)CCCOc1ccc2nc3c(cc2c1)nc(O)n3C)C1CCCCC1		130	100	< 10	68
COC(=O)CCCCc1ccc2[nH]c3nc(O)nc-3cc2c1		270	900	> 10	29
Cn1c(O)nc2nc3ccc(OCCCC(=O)O)cc3cc21	10000	> 106000	600	> 10	
CCOC(=O)CCCOc1ccc2[nH]c3nc(O)nc-3cc2c1		20	20		
CN(C(=O)CCCCOc1ccc2nc3[nH]c(=O)[nH]c3cc2c1)C1CCCCCC1	5000	2	0.4		
O=C(O)CN(C(=O)CCCOc1ccc2[nH]c3nc(O)nc-3cc2c1)C1CCCCC1		460	0.3		
O=C(CCCOc1ccc2nc3[nH]c(=O)[nH]c3cc2c1)NC1CCCCC1	> 100000	7			31
OCCCc1ccc2[nH]c3nc(O)nc-3cc2c1		410	60		
O=C(O)CCCCc1ccc2[nH]c3nc(O)nc-3cc2c1	10000	21000	20		
N#CCCCCOc1ccc2[nH]c3nc(O)nc-3cc2c1		130	100		
COC(=O)CCCCOc1ccc2nc3nc(O)n(C)c3cc2c1	100000		5000		
CCOC(=O)CN(C(=O)CCCOc1ccc2[nH]c3nc(O)nc-3cc2c1)C1CCCCC1	3000	9	2		
O=C(O)COc1ccc2[nH]c3nc(O)nc-3cc2c1	50000	760	70	< 10	61

Structure (SMILES)	IC50 [1] [nM]	EC50 (Oryctolagus cuniculus) [nM]	IC50 (Phosphodiesterase 3) [nM]	ED50 (Rattus norvegicus [2]) [mg/kg]	inhibition in vivo at 10 mg/kg (Rattus norvegicus [3]) [%]
Cn1c(O)nc2nc3ccc(OCCCS(=O)(=O)c4ccccc4)cc3cc21		15100	300		
O=C(CCCCc1ccc2[nH]c3nc(O)nc-3cc2c1)NC1CCCCC1		190	300		
CN(C(=O)CCCCc1ccc2[nH]c3nc(O)nc-3cc2c1)C1CCCCC1		26	40		
CN(C(=O)CCCCOc1ccc2nc3nc(O)n(C)c3cc2c1)C1CCCCCC1	10000		600	> 10	43
O=C(CCCCc1ccc2[nH]c3nc(O)nc-3cc2c1)NC12C[C@H]3C[C@@H](C1)C[C@@H](C2)C3		300	6		
Oc1nc2cc3cc(OCCCc4nnn[nH]4)ccc3[nH]c-2n1		1580	3		
COC(=O)CCCOc1ccc2nc3c(cc2c1)nc(O)n3C		170	2000		
CN(C(=O)CCCOc1ccc2[nH]c3nc(O)nc-3cc2c1)C1CCCCCC1		5			
O=C(CCCOc1ccc2nc3[nH]c(=O)[nH]c3cc2c1)N1CCOCC1	40000	20			
Oc1nc2cc3cc(OCCCCc4nnnn4C4CCCCC4)ccc3[nH]c-2n1	> 100000	45	4		44
CC(=O)OCCOc1ccc2[nH]c3nc(O)nc-3cc2c1		70	30		
COC(=O)CCCOc1ccc2nc3c(cc2c1)n(C)c(=O)n3C		54700	40000		
Oc1nc2cc3cc(OCCCCc4nnn[nH]4)ccc3[nH]c-2n1		1010	10		
CNC(=O)CCCOc1ccc2[nH]c3nc(O)nc-3cc2c1		830	7	< 10	57
OCCOc1ccc2[nH]c3nc(O)nc-3cc2c1	> 100000	4	20	< 10	
CN(C(=O)CCCCOc1ccc2[nH]c3nc(O)nc-3cc2c1)C1CCCCC1	5000	0.2	2		
O=C(CCCOc1ccc2[nH]c3nc(O)nc-3cc2c1)N1CCCCC1	> 100000		20	< 10	57
CCOC(=O)CCCOc1ccc2c(c1)CN1CC(=O)NC1=N2			70		
CCOC(=O)COc1ccc2[nH]c3nc(O)nc-3cc2c1		7600			
Cn1c(O)nc2nc3ccc(OCCCCC(=O)O)cc3cc21	10000	> 100000	80		
O=c1[nH]c2cc3cc(OCCCS(=O)(=O)c4ccccc4)ccc3nc2[nH]1	> 100000	50	2		
COC(=O)CN(C(=O)CCCOc1ccc2[nH]c3nc(O)nc-3cc2c1)C1CCCCC1	5500	2	0.5	3	
CC(C)OC(=O)CCCOc1ccc2[nH]c3nc(O)nc-3cc2c1		21	300	> 10	24

Structure (SMILES)	IC50 [1] [nM]	EC50 (Oryctolagus cuniculus) [nM]	IC50 (Phosphodiesterase 3) [nM]	ED50 (Rattus norvegicus [2]) [mg/kg]	inhibition in vivo at 10 mg/kg (Rattus norvegicus [3]) [%]
CN(C(=O)CCCCOc1ccc2nc3nc(O)n(C)c3cc2c1)C1CCCCC1	60000		500	10	
CCOC(=O)CCc1ccc2[nH]c3nc(O)nc-3cc2c1		140	600		
O=C(CCCCc1ccc2[nH]c3nc(O)nc-3cc2c1)N1CCCCC1		170	60		
O=C(O)CCCCOc1ccc2nc3[nH]c(=O)[nH]c3cc2c1	30000	> 106000			
O=C(CCCOc1ccc2[nH]c3nc(O)nc-3cc2c1)NC1CCCC1		4	20		
O=C(O)CCCCCOc1ccc2[nH]c3nc(O)nc-3cc2c1	7000	950	4		
CN(C(=O)CCCOc1ccc2nc3c(cc2c1)n(C)c(=O)n3C)C1CCCCC1		13400	5000		
CC(O)CCCOc1ccc2[nH]c3nc(O)nc-3cc2c1 (centres undefined)		70	100		
CN(C(=O)CCCOc1ccc2nc3nc(O)n(C)c3cc2c1)C1CCCCCC1	7000	10	100	10	
OCCCCOc1ccc2[nH]c3nc(O)nc-3cc2c1	20000	33	6	> 10	47
CN(C(=O)CCCCCOc1ccc2nc3[nH]c(=O)[nH]c3cc2c1)C1CCCCC1	7000	6	3		
O=C(O)C1CCN(C(=O)CCCOc2ccc3[nH]c4nc(O)nc-4cc3c2)CC1		180	20		
Cn1c(=O)n(C)c2nc3ccc(OCCCC(=O)O)cc3cc21		1250	4000		
COC(=O)CCCOc1ccc2nc3[nH]c(=O)n(C)c3cc2c1	100000				
COC(=O)CCCCCOc1ccc2nc3[nH]c(=O)[nH]c3cc2c1	> 100000	27	60		
COC(=O)CCCCOc1ccc2[nH]c3nc(O)nc-3cc2c1	> 100000				
CCOCCOc1ccc2[nH]c3nc(O)nc-3cc2c1		1290	50		
CC(=O)OCCCCOc1ccc2[nH]c3nc(O)nc-3cc2c1		320	40		
O=C(CCCOc1ccc2[nH]c3nc(O)nc-3cc2c1)NC12C[C@H]3C[C@@H](C1)C[C@@H](C2)C3	100000	50	1	4	
N#CCCCOc1ccc2[nH]c3nc(O)nc-3cc2c1		33	6		
CN(C(=O)CCCOc1ccc2nc3nc(O)n(C)c3cc2c1)C1CCCCC1	8000	40	200		
O=C(CCCOc1ccc2[nH]c3nc(O)nc-3cc2c1)NC1CCCCCC1		8	10	5.4	
CN(C(=O)CCCOc1ccc2c(c1)CN1CC(=O)NC1=N2)C1CCCCC1 [LIXAZINONE]		80	3		

From ChEMBL document CHEMBL1125485, “Inhibitors of blood platelet cAMP phosphodiesterase. 2. Structure-activity relationships associated with 1,3-dihydro-2H-imidazo[4,5-b]quinolin-2-ones substituted with functionalized side chains” (J Med Chem, 1992)
